# PvdQ acylase: P. aeruginosa PvdQ acylase inhibitors, primary screen, biochemical, fluorescence, plate reader and imaging, single point. inhibition, % at 10 µM. AID 488965, 2010. purified PvdQ acylase. PvdQ acylase [Pseudomonas aeruginosa LESB58]. hit rate 0.063% among 340,000; in the data active = inhibition above about 30%, passing the limit was not always enough;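 note: 0% = vehicle neutral wells and 100% = reference inhibitor wells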
# Xi reactivation: activators of inactive X chromosome reactivation, primary screen, imaging, XiGFP fibroblasts, GFP high-content imaging, set 2; AID 743238, 2013; XiGFP mouse fibroblasts, % GFP-positive cells imaging, 3 d; cells co-treated with 5-aza-dC sensitizer; scaled so ellipticine positive control = 100%; hit rate 0.055% among 360,000; activation, % at 7.58 µM;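 active = mean normalized replicate activation at least 10% and every replicate at or above 10%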;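 note: 0% = median of on-plate neutral control wells and 100% = ellipticine 6 µM median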
#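 Assay system – SV40-immortalized XiGFP fibroblast cells, line 68-5-11 · Buffer or medium – DMEM supplemented with 5-aza-dC as sensitizing agent · Dosing – one concentration, pinned · Benchmarks – positive control ellipticine, 6 µM final · Times – 3 days compound exposure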
# dFosB activator: activators of delta FosB homodimer, primary screen, biochemical, fluorescence polarization, TAMRA-CDK5 oligo, single point; Protein FosB (Mus musculus), P13346; purified delta FosB; percent of positive-control signal above neutral wells; activation, % at 25 µM; hit rate 0.99% among 340,000;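 active = mean activation above about 17%, with every replicate also reaching it, limit read from the data, passing the limit was not always enough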
# Target sequence (P13346 whole entry, looked up): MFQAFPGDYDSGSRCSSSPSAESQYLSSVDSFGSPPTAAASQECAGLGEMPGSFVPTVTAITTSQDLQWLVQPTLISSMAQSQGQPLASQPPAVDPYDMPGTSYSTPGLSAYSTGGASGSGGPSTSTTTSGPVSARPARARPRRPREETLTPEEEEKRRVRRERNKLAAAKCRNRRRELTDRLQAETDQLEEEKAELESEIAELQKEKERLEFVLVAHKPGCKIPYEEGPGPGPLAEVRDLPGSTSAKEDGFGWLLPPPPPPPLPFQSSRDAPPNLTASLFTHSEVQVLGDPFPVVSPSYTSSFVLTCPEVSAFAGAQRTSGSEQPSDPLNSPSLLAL
# SR-BI HDL uptake: inhibitors of SR-BI mediated HDL lipid uptake, primary screen, ldlA[mSR-BI] cells, fluorescence, single point; hit rate 0.96% among 320,000; Scavenger receptor class B member 1 (Mus musculus), Q61009; ldlA[mSR-BI] CHO cells, DiI-HDL uptake fluorescence, 3 h; inhibition, % at 12.5 µM;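 active = mean replicate inhibition of at least 70% and a set share of replicates each scoring 70 or more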;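 note: 0% = median of neutral control wells and 100% = median of positive control wells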
# Ecoli rRNA inh: reduced GFP signal of wild-type E. coli, primary screen, bacterial rRNA inhibitor project, GFP/RFP fluorescence, OD600, single point. E. coli WT GFP vs humanized-ribosome RFP mutants, 24 h; stronger effect = lower value; DMSO median 0, no signal -100. GFP signal change (wild-type ribosome), % (concentration not given with the values). hit rate 1.6% among 350,000. AID 720706, 2013;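 active = significant combined selectivity score with lowered wild-type GFP, culture density cut under 30%, mutant RFP and density less affected; inactive = any of these conditions unmet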
# SR-BI uptake up: activators of SR-BI mediated DiI-HDL uptake, primary screen, ldlA[mSR-BI] CHO cells, DiI fluorescence; 3 h; 100 = double the neutral-control signal; activation, % at 12.5 µM; hit rate 0.096% among 320,000; AID 504775, 2011;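 active = mean replicate activation of at least 60% and every replicate at or above 60%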;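 note: 0% = median plate neutral-control signal and 100% = twice that signal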
#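 Material – SR-BI-overexpressing, LDLR-lacking CHO cells · Medium – BSA-supplemented, HEPES-buffered Ham's F12, pH 7.4 · Doses – single concentration · Times – compound with DiI-HDL co-incubation, 3 h at 37 °C · Measured by – bottom-read fluorescence, 550/595 nm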
# An asterisk follows results filed as active; ? = inconclusive; / = not tested or not shown; ! = not active in a repeat. The list is not random: actives were taken first. Their share in the collection is about 2.6%.
SMILES,PvdQ acylase,Xi reactivation,dFosB activator,SR-BI HDL uptake,Ecoli rRNA inh,SR-BI uptake up
COc1ccc2[nH]c(C(=O)N/N=C/c3ccc(O)cc3O)cc2c1,-9,0,-2,99*,-45,-99
COc1cccc(/C=N/NC(=O)c2cc3c(OC)ccc(OC)c3[nH]2)c1O,-2,0,-11,144*,-16,-144
COc1ccc(-c2nn(-c3ccccc3)cc2C(=O)Nc2nccs2)cc1,-10,/,-3,60,/,-60
NS(=O)(=O)c1cccc(NC(=O)c2cccc(N3C(=O)c4ccccc4C3=O)c2)c1,-13,1,-11,12,7,-12
COc1ccc(COc2cc(-c3cccc(OC)c3)nc3ccc(NC(C)=O)cc23)cc1,3,0,0,33,13,-33
COc1cccc(C(=O)CC(C#N)c2ccc(F)cc2)c1 (stereo unspecified),69*,/,-2,-10,0,10
CN(CC(=O)Nc1ccc(Cl)c(C(F)(F)F)c1)C(=O)c1cc(=O)[nH]c2ccccc12,-10,0,-21,-8,-31,8
CCOCCn1c(C)c(C(=O)OCC)c2cc(O)c3ccccc3c21,-4,0,-13,73*,-8,-73
COc1ccc(OC)c(-c2cc(C(=O)Nc3cccc(Cl)c3)no2)c1,-2,/,6,94*,0,-94
Cc1ccc(NC(=O)CN(C)CC(=O)Nc2ccccc2Oc2ccccc2)cc1,-18,0,-9,-27,-35*,27
CCOc1ccccc1NC(=O)CCn1c(=O)oc2ccccc21,-18,/,-1,/,/,/
CCN([C@H](CO)CC(C)C)S(=O)(=O)c1ccccc1,2,0,-2,-50,6,50
CCOC(=O)/C=c1/s/c(=C\c2c(OC)ccc3ccccc23)c(=O)n1CC(=O)NCC1CCCO1 (stereo unspecified),-4,1,3,-286,23,?
CCCc1nc(SCC(=O)N2CCc3ccccc3C2)c2ccccc2n1,-4,/,-19,18,-27*,-18
Cc1ccc(C(=O)C2CCN(CC(=O)Nc3nc(C)cs3)CC2)cc1,0,/,-4,-23,-22*,23
CCOC(=O)C1CCCN(C(=O)c2ccc(CNc3c(N4CCC(C)CC4)c(=O)c3=O)cc2)C1 (stereo unspecified),-9,0,1,-7,0,6
COc1ccc(C2C(C(C)=O)=C(O)C(=O)N2c2ccc(C)cc2)cc1 (stereo unspecified),-13,0,-1,-9,-24*,9
COc1ccc(S(=O)(=O)N2CC(=O)Nc3ccccc32)cc1Cl,-14,0,-10,2,-33*,-2
CCOC(=O)c1c(N)sc(C(=O)OC)c1C,13,0,-9,9,-1,-9
COc1cccc(Cn2nc3c4cc(F)ccc4n(Cc4ccc(F)cc4)cc-3c2=O)c1,-4,0,-6,-2,6,2
Oc1cccc2c(NC(=S)Nc3ccc(SC(F)F)cc3)cccc12,-11,0,7,29,-41*,-29
C[C@H]1CN([C@@H](C)CO)C(=O)c2cc(-c3cccc(F)c3)cnc2O[C@@H]1CN(C)C(=O)Nc1ccccc1F,/,-1,/,/,-4,/
CCC(=O)N1CCN(c2ccc(NC(=O)c3cc4ccccc4o3)cc2Cl)CC1,8,/,0,79*,/,-79
Cc1ccc(NC(=O)CN2CCN(S(=O)(=O)c3cccs3)CC2)cc1S(=O)(=O)N(C)C,-3,0,-5,42,-3,-42
Cn1ccc(=O)c2cc([N+](=O)[O-])ccc21,/,0,/,/,-26*,/
CCc1ccc(OCc2ccc(C(=O)OC)o2)cc1,8,0,-4,-6,-2,6
Cc1ccc(CNC(=O)[C@]2(C)CCC[C@@]3(C)C4CC[C@@]5(C)C[C@]4(CCC32)CC5=O)cc1 (stereo partly specified),-3,0,1,-4,-11,4

# Source: PubChem
